Laboratory results published in ChEMBL document CHEMBL1127424, “7-azetidinylquinolones as antibacterial agents. 2. Synthesis and biological activity of 7-(2,3-disubstituted-1-azetidinyl)-4-oxoquinoline- and -1,8-naphthyridine-3-carboxylic acids. Properties and structure-activity relationships of quinolones with an azetidine moiety” (J Med Chem, 1994).
≈ marks a conversion by molar mass, not a printed value.

What was measured:
[1] = HPLC capacity factor (k'); type: ADME
Outline: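 Ion-pair reversed-phase HPLC on ODS-2 (10 μm) at 45 °C. Mobile phase: 10 mM sodium heptanesulfonate plus 50 mM KH2PO4 (pH 3.5)–methanol 45:55, 1 mL/min. Samples at 100 μg/mL in DMF, injected in duplicate, UV 280 nm. k' = (tR − t0)/t0.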

[2] = Measured ionization constant (pKa); type: physicochemical; conditions: read-out: pKa1
Outline: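 Spectrophotometric titration at 20 ± 1 °C, 0.1 M ionic strength, pH varied with H2SO4 or NaOH made up in the compound stock. Absorbance followed at compound-specific wavelengths chosen from 200–400 nm scans. pKa1 and pKa2 taken as the inflection points of the two-step absorbance vs pH curve.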

[3] = tested on: Staphylococcus aureus; assay: In vitro minimum inhibitory concentration for Staphylococcus aureus ATCC 25178; type: functional
Outline: (§1)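 Serial 2-fold agar dilution in Mueller Hinton medium, run alongside a reference quinolone. Inoculum adjusted to 10⁸ cfu/mL; compound range 0.007–16 μg/mL.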

[4] = tested on: Klebsiella pneumoniae; assay: In vitro minimum inhibitory concentration to inhibit Klebsiella pneumoniae ATCC 10031; type: functional; outline: as §1
[5] = tested on: Bacillus cereus; assay: In vitro minimum inhibitory concentration for Bacillus cereus ATCC 11778; type: functional; outline: as §1
[6] = tested on: Enterococcus faecalis; assay: In vitro minimum inhibitory concentration for Streptococcus faecalis ATCC 10541; type: functional; outline: as §1
[7] = tested on: Bacillus subtilis; assay: In vitro minimum inhibitory concentration for Bacillus subtilis ATCC 6633; type: functional; outline: as §1
[8] = tested on: Enterobacter cloacae; assay: In vitro minimum inhibitory concentration for Enterobacter cloacae ATCC 23355; type: functional
[9] = tested on: Staphylococcus epidermidis; assay: In vitro minimum inhibitory concentration for Staphylococcus epidermidis ATCC 155-1; type: functional; outline: as §1
[10] = tested on: Morganella morganii; assay: In vitro minimum inhibitory concentration for Morganella morganii ATCC 8019; type: functional; outline: as §1
[11] = tested on: Escherichia coli; assay: In vitro minimum inhibitory concentration for Escherichia coli ATCC 10799; type: functional; outline: as §1
[12] = tested on: Proteus vulgaris; assay: In vitro minimum inhibitory concentration for Proteus vulgaris ATCC 8427; type: functional; outline: as §1
[13] = tested on: Pseudomonas aeruginosa; assay: In vitro minimum inhibitory concentration for Pseudomonas aeruginosa ATCC 10145; type: functional; outline: as §1
[14] = AUC (0-4 hr) ug/ml/h; type: ADME, cell-free; design: time < 4 hr; concentration or dose not given beside the values; conditions: plasma
Outline: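 Mice dosed once orally at 50 mg/kg; blood taken from groups of six mice at 0.5, 1, 2 and 4 h. Serum drug assayed by disk agar diffusion bioassay (Bacillus subtilis ATCC 6633 on Seed Agar, 37 °C, 18 h), giving total activity.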

[15] = Solubility (buffer pH 7.4); type: physicochemical; conditions: read-out: S
Outline: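 Excess solid shaken in 0.05 M phosphate buffer pH 7.4 for 24 h at 25 °C. Suspension filtered through 0.22 μm, discarding the first portion. Filtrate diluted in 0.1 N HCl or 0.1 N NaOH and read by UV at the compound's absorbance maximum.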

[16] = tested on: Mus musculus; assay: Evaluation of efficacy on systemic infections Staphylococcus aureus HS-93, after oral administration in mice; type: functional
Outline: (§2)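 Single oral dose given immediately after infection, one of four doses per group, chosen from in vitro activity. Survival scored after one week. ED50 (total mg/kg protecting 50%) interpolated from survival rates.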

[17] = tested on: Mus musculus; assay: Evaluation of efficacy on systemic infections Pseudomonas aeruginosa HS-116, after oral administration in mice; type: functional; outline: as §2
[18] = tested on: Mus musculus; assay: Evaluation of efficacy on systemic infections Escherichia coli HM-42, after oral administration in mice; type: functional; outline: as §2

Compound	Log k' [1]	pKa [2]	MIC [3] [µg/mL]	MIC [4] [µg/mL]	MIC [5] [µg/mL]	MIC [6] [µg/mL]	MIC [7] [µg/mL]	MIC [8] [µg/mL]	MIC [9] [µg/mL]	MIC [10] [µg/mL]	MIC [11] [µg/mL]	MIC [12] [µg/mL]	MIC [13] [µg/mL]	AUC [14] [ng·h/mL]	solubility [15] [µg/mL]	ED50 [16] [mg/kg]	ED50 [17] [mg/kg]	ED50 [18] [mg/kg]
Nc1c(F)c(N2CC(N)C2)c(F)c2c1c(=O)c(C(=O)O)cn2C1CC1	-0.0505	6.65																
CC[C@H]1[C@@H](O)CN1c1cc2c(cc1F)c(=O)c(C(=O)O)cn2C1CC1	0.529		1 (≈ 2.89 µM)	0.5 (≈ 1.44 µM)	1 (≈ 2.89 µM)	8 (≈ 23.1 µM)	0.06 (≈ 0.173 µM)	0.5 (≈ 1.44 µM)	0.5 (≈ 1.44 µM)	1 (≈ 2.89 µM)	2 (≈ 5.77 µM)	0.5 (≈ 1.44 µM)	8 (≈ 23.1 µM)					
CCn1cc(C(=O)O)c(=O)c2cc(F)c(N3C[C@@H](N)[C@@H]3C)cc21	-0.0915		1 (≈ 3.13 µM)	0.06 (≈ 0.188 µM)	1 (≈ 3.13 µM)	2 (≈ 6.26 µM)	0.12 (≈ 0.376 µM)	0.12 (≈ 0.376 µM)	0.25 (≈ 0.783 µM)	0.25 (≈ 0.783 µM)	0.25 (≈ 0.783 µM)	1 (≈ 3.13 µM)	2 (≈ 6.26 µM)					
NC1CN(c2cc3c(cc2F)c(=O)c(C(=O)O)cn3C2CC2)C1	-0.0607	6.49																
C[C@H]1[C@@H](O)CN1c1cc2c(cc1F)c(=O)c(C(=O)O)cn2C1CC1	0.3299		0.25 (≈ 0.752 µM)	0.25 (≈ 0.752 µM)	0.25 (≈ 0.752 µM)	2 (≈ 6.02 µM)	0.015 (≈ 0.0451 µM)	0.25 (≈ 0.752 µM)	0.25 (≈ 0.752 µM)	0.5 (≈ 1.5 µM)	0.5 (≈ 1.5 µM)	0.25 (≈ 0.752 µM)	4 (≈ 12 µM)					
NC1CN(c2c(F)cc3c(=O)c(C(=O)O)cn(C4CC4)c3c2Cl)C1	-0.0264	5.96																
CC[C@H]1[C@@H](N)CN1c1cc2c(cc1F)c(=O)c(C(=O)O)cn2C1CC1	0.1708		0.25 (≈ 0.724 µM)	0.015 (≈ 0.0434 µM)	0.25 (≈ 0.724 µM)	4 (≈ 11.6 µM)	0.015 (≈ 0.0434 µM)	0.12 (≈ 0.347 µM)	0.25 (≈ 0.724 µM)	0.25 (≈ 0.724 µM)	0.12 (≈ 0.347 µM)	0.25 (≈ 0.724 µM)	2 (≈ 5.79 µM)	3600	42.2 (≈ 122 µM)			
C[C@H]1[C@H](N)CN1c1nc2c(cc1F)c(=O)c(C(=O)O)cn2-c1ccc(F)cc1	0.0681		0.25 (≈ 0.647 µM)	0.06 (≈ 0.155 µM)	0.25 (≈ 0.647 µM)	4 (≈ 10.4 µM)	0.06 (≈ 0.155 µM)	0.12 (≈ 0.311 µM)	0.25 (≈ 0.647 µM)	0.25 (≈ 0.647 µM)	0.12 (≈ 0.311 µM)	2 (≈ 5.18 µM)	2 (≈ 5.18 µM)			11.9	> 400	3.1

Further lines, with some results ahead:

Log k' [1]	pKa [2]	MIC [3] [µg/mL]	MIC [4] [µg/mL]	MIC [5] [µg/mL]	MIC [6] [µg/mL]	MIC [7] [µg/mL]	MIC [8] [µg/mL]	MIC [9] [µg/mL]	MIC [10] [µg/mL]	MIC [11] [µg/mL]	MIC [12] [µg/mL]	MIC [13] [µg/mL]	AUC [14] [ng·h/mL]	solubility [15] [µg/mL]	Compound	ED50 [16] [mg/kg]	ED50 [17] [mg/kg]	ED50 [18] [mg/kg]
0.1312		0.25 (≈ 0.688 µM)	0.03 (≈ 0.0826 µM)	0.25 (≈ 0.688 µM)	1 (≈ 2.75 µM)	0.06 (≈ 0.165 µM)	0.06 (≈ 0.165 µM)	0.12 (≈ 0.33 µM)	0.12 (≈ 0.33 µM)	0.12 (≈ 0.33 µM)	0.5 (≈ 1.38 µM)	2 (≈ 5.5 µM)	20600	3.3 (≈ 9.08 µM)	C[C@H]1N(c2c(F)cc3c(=O)c(C(=O)O)cn(C4CC4)c3c2F)C[C@]1(C)N			
0.1399		0.12 (≈ 0.33 µM)	0.015 (≈ 0.0413 µM)	0.12 (≈ 0.33 µM)	2 (≈ 5.5 µM)	0.015 (≈ 0.0413 µM)	0.12 (≈ 0.33 µM)	0.12 (≈ 0.33 µM)	0.12 (≈ 0.33 µM)	0.12 (≈ 0.33 µM)	0.25 (≈ 0.688 µM)	2 (≈ 5.5 µM)	14700	55.9 (≈ 154 µM)	CC[C@H]1[C@@H](N)CN1c1c(F)cc2c(=O)c(C(=O)O)cn(C3CC3)c2c1F			
0.262		0.25 (≈ 0.684 µM)	0.06 (≈ 0.164 µM)	0.25 (≈ 0.684 µM)	0.5 (≈ 1.37 µM)	0.06 (≈ 0.164 µM)	0.25 (≈ 0.684 µM)	0.25 (≈ 0.684 µM)	0.25 (≈ 0.684 µM)	0.25 (≈ 0.684 µM)	0.25 (≈ 0.684 µM)	2 (≈ 5.47 µM)			C[C@H]1[C@H](N)CN1c1c(F)cc2c(=O)c(C(=O)O)cn(C(C)(C)C)c2c1F			
0.518		0.12 (≈ 0.343 µM)	0.015 (≈ 0.0428 µM)	0.06 (≈ 0.171 µM)	1 (≈ 2.85 µM)	0.015 (≈ 0.0428 µM)	0.12 (≈ 0.343 µM)	0.06 (≈ 0.171 µM)	0.25 (≈ 0.714 µM)	0.25 (≈ 0.714 µM)	0.12 (≈ 0.343 µM)	2 (≈ 5.71 µM)			C[C@@H]1[C@@H](O)CN1c1c(F)cc2c(=O)c(C(=O)O)cn(C3CC3)c2c1F			
